Only some compounds are listed: those with a hit (about 1.6% of all), similar ones and a draw of the others.
PLCb3 inh – PLC-beta3 (human) inhibition, primary screen | Q01970 | Purified PLC-beta3, fluorogenic substrate, fluorescence | inhibition, % at 12.2 µM | 370,000 tested, 0.18% active | AID 720704
proCasp7 act – activates human procaspase-7, counter-screen for procaspase-3 activators. activation, % at 8.5 µM. P55210. 330,000 tested, 0.093% active. recombinant procaspase-7, Ac-DEVD-pNA absorbance 405 nm; D23A/D198A/D206A triple mutant, cannot self-cleave; scale: DMSO 0, 5 µM enzyme 100;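 active means percent activation above the screen-wide mean plus 3 SD, cut at about 25% in these data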
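Material: Procaspase-7 triple mutant (PC-7 D3A) | Quantity: 2 µM procaspase-7 mutant as dispensed | Reagent: DEVD-pNA substrate | Times: 1 h preincubation, 2 h reaction | Technique: 405 nm absorbance of p-nitroaniline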
HGIII-sPLA2 inh – Inhibits HGIII-sPLA2 liposome hydrolysis, primary screen. 370,000 tested, 0.56% active. AID 743126. Q9NZ20. inhibition, % at 12.2 µM. QFRET BODIPY PC-A2 liposome hydrolysis, fluorescence;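 active means inhibition above mean plus 3 SD of compounds lying within the high and low control bounds, cut at about 19% in these data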
procasp3 activ – activators of human procaspase-3 | 330,000 tested, 0.11% active | P42574 | activation, % at 8.5 µM | recombinant procaspase-3 D3A, Ac-DEVD-pNA absorbance 405 nm;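 active means activation above the mean of all tested compounds plus 3 SD, cut at about 21% in these data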
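Technique: 405 nm absorbance of p-nitroaniline, reads at 0 and 120 min; Test system: Procaspase-3 D3A mutant; Incubation: 1 h enzyme-compound preincubation, then 2 h substrate reaction, 25 °C; Repeats: singlicate, each compound tested once; Benchmarks: low control DMSO wells, high control DMSO plus 5 µM PC-3 D3A.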
PLCg1 inh – blocks human PLC-gamma1 enzyme activity; P19174; purified PLC-gamma1, fluorogenic substrate, fluorescence; inhibition, % at 12.2 µM; 370,000 tested, 0.84% active; AID 720700; in the data active means inhibition above about 9.5%
PLCgamma1 ctr – inhibits human PLC-gamma1 in PLC-beta3 counter-screen | shares compounds with PLCg1 inh | purified PLC-gamma1, fluorogenic substrate, fluorescence | inhibition, % at 12.3 µM | 3,300 tested, 3.1% active; in the data active means inhibition above about 9.5%
PLCb3 confirm – confirmation of human PLC-beta3 inhibitors. inhibition, % at 12.3 µM. shares compounds with PLCg1 inh. purified PLC-beta3, fluorogenic substrate fluorescence. 3,300 tested, 1% active
Large screens that a line does not name were inactive (follow-up assays come after a bar, where shown). Unless noted, no stated cut-off is given here; in the data, active means inhibition above about 11%; inactive means the rest.

Cn1cc([N+](=O)[O-])c(C(=O)NCc2ccco2)n1	none
O=S1(=O)CCN(Cc2ccc(Cl)cc2)CC1	PLCg1 inh 14.2 | PLCgamma1 ctr inactive | PLCb3 confirm inactive
CC(C)(C)c1ccc(OC(=O)c2ccc3snnc3c2)cc1	PLCg1 inh 10.2 | PLCgamma1 ctr inactive | PLCb3 confirm inactive
CCOc1ccc(CCNC(=O)COc2cccc(-n3cnnn3)c2)cc1OCC	none
CC(C)c1ccccc1NC(=O)Cn1c(-c2ccccc2Cl)nc2ccccc21	none
COc1ccc2c(c1)CO[C@H]([C@H](O)COC(C)=O)[C@H]2/C=C/c1ccccc1	none (no result: proCasp7 act, procasp3 activ)
CCc1ccc(C2C(C#N)=C(N)N(N(C)C)C3=C2C(=O)CCC3)cc1 (stereo unspecified)	none
O=C(Nc1cnn(Cc2ccc(F)cc2)c1)C(c1ccccc1)c1ccccc1	PLCg1 inh 10.4 | PLCgamma1 ctr inactive | PLCb3 confirm inactive
COc1ccc(C(=O)N2CCCC(c3cc(C(=O)NCc4ccc(F)cc4)no3)C2)cc1 (stereo unspecified)	PLCg1 inh 9.7 (no result: proCasp7 act, procasp3 activ) | PLCgamma1 ctr inactive | PLCb3 confirm inactive
Cc1cc(Cl)ccc1NC(=S)NCc1ccccc1	none
O=C(CNC(=O)c1cncc(Br)c1)Nc1ccc(F)c(F)c1F	none
COc1ccc(COC(=O)N/N=C/c2cccs2)cc1	none
Cc1ccccc1OCCCc1c(C)n[nH]c1C	PLCg1 inh 9.8 | PLCgamma1 ctr inactive | PLCb3 confirm inactive
CCOc1ccc(CO/N=C/c2c(C)[nH]c(=O)[nH]c2=O)cc1	PLCg1 inh 13 | PLCgamma1 ctr inactive | PLCb3 confirm inactive
C[C@H](NC(=O)[C@@H]1CSC2c3ccccc3C(=O)N21)C(=O)NCCc1ccccc1 (stereo partly specified)	none
COc1ccc2oc3cc(Cl)ccc3c(=O)c2c1	none (no result: proCasp7 act, procasp3 activ)
C/C(CC(=O)Nc1ccc(Br)cc1)=N\NC(=O)Cc1csc(N)n1	none (no result: proCasp7 act, procasp3 activ)
CCOc1ccc(Cc2nc(C)c(CC(=O)N3CCOCC3)c(=O)[nH]2)cc1	PLCg1 inh 10.5 | PLCgamma1 ctr inactive | PLCb3 confirm inactive
COC(=O)Cc1ccc(NC(=S)NCC(C)C)cc1	none
CCc1ccc(C(=O)OCC(=O)N(CC)c2c(N)n(Cc3ccccc3)c(=O)[nH]c2=O)cc1	none
COCCCN=Cc1c(-c2ccccc2)[nH]n(-c2nc3ccccc3s2)c1=O	none
CC(Oc1ccc([N+](=O)[O-])cc1)C(=O)NCC1CCCO1 (stereo unspecified)	PLCg1 inh 11.4 | PLCgamma1 ctr inactive | PLCb3 confirm inactive
CC(=O)Nc1ccc(NC(=O)COC(=O)CCNS(=O)(=O)c2c(Cl)cccc2Cl)cc1	none (no result: proCasp7 act, procasp3 activ)
CCOc1ccc(C)cc1S(=O)(=O)Nc1cccnc1	PLCg1 inh 9.8 | PLCgamma1 ctr inactive | PLCb3 confirm inactive
CC1CCN(C(=O)CSc2nc3c(cnn3-c3ccc(Cl)cc3)c(=O)[nH]2)CC1	PLCb3 inh 11.3, PLCg1 inh 10.0 | PLCgamma1 ctr inactive | PLCb3 confirm inactive
COc1ccc(N2C(=O)C3C(C2=O)C3(c2ccccc2)c2ccccc2)cc1 (stereo unspecified)	PLCg1 inh 12 | PLCgamma1 ctr inactive | PLCb3 confirm inactive
CC(=O)Nc1cccc(/C(C)=N/NS(=O)(=O)c2ccc(C)cc2)c1	none
C=CC[C@H](CC(=O)N(CCO)Cc1ccccc1)C(=O)N[C@@H](COC(=O)[C@@H](CC=C)CC(=O)OC(C)(C)C)Cc1c[nH]c2ccccc12	PLCb3 inh 12 | PLCgamma1 ctr inactive | PLCb3 confirm inactive
COc1cc(NS(=O)(=O)c2ccc(NC(=S)NC(C)=O)cc2)nc(OC)n1	PLCb3 inh 13.8, PLCg1 inh 16.0 | PLCgamma1 ctr inactive | PLCb3 confirm inactive
Cc1ccccc1Cn1c(=O)c2c(nc3n2CCN3Cc2ccco2)n(C)c1=O	PLCg1 inh 10.6 (no result: proCasp7 act, procasp3 activ) | PLCgamma1 ctr inactive | PLCb3 confirm inactive
O=C1CSc2ccccc2N1	PLCg1 inh 10.7 (no result: proCasp7 act, procasp3 activ) | PLCgamma1 ctr inactive | PLCb3 confirm inactive
C[C@]12CCC[C@H](O1)c1c(cc3c(c1O)C(=O)c1c(O)cc(O)cc1C3=O)O2	none
CCOC(=O)N(C)c1c(CC)nc2c(OCc3cc(Cl)cc(Cl)c3)cccn12	none (no result: proCasp7 act, procasp3 activ)
Cc1ccc(S(=O)(=O)N2CCC(C(=O)N3Cc4ccccc4C3)CC2)cc1	PLCg1 inh 10 | PLCgamma1 ctr inactive | PLCb3 confirm inactive
Cc1cccc(C(=O)NCCC(=O)NCc2ccccc2Cl)c1	none
COc1ccc2nc(NC(=O)C3CCCN(S(=O)(=O)c4cccc5nonc45)C3)sc2c1 (stereo unspecified)	PLCg1 inh 10.2 | PLCgamma1 ctr inactive | PLCb3 confirm inactive
CC(C)n1c(O)c(N=NC(=O)Cc2csc(N3CCOCC3)n2)c2ccccc21	none
CC(C)Oc1nnnn1-c1ccccc1	none
O=C(Nn1c(SCc2cccc([N+](=O)[O-])c2)nc2ccccc2c1=O)c1ccccc1	PLCg1 inh 10.7 | PLCgamma1 ctr inactive | PLCb3 confirm inactive
CCN(C(=O)Cn1cnc2c(nc3n2CCCCC3)c1=O)c1cccc(Cl)c1	PLCg1 inh 11.7 | PLCgamma1 ctr inactive | PLCb3 confirm inactive
COc1ccccc1CNC(=O)NCCCN1CCN(c2ccc(F)cc2)CC1	none (no result: proCasp7 act, procasp3 activ)
Cc1cc(C)c2c(CN(Cc3ccccc3)Cc3ccccc3)cc(=O)oc2c1	none (no result: proCasp7 act, procasp3 activ)
Cc1cccc(-c2noc(C(C)NC(=O)c3ccco3)n2)c1 (stereo unspecified)	PLCg1 inh 13.1 | PLCgamma1 ctr inactive | PLCb3 confirm inactive
C[C@H](CO)N1C[C@H](C)[C@@H](CN(C)C(=O)Nc2cccc(Oc3ccccn3)c2)OCc2cnnn2CCCC1=O	none (no result: proCasp7 act, procasp3 activ)
COc1ccc(C2=C(CC(=O)O)C(=O)CC2)cc1	none
Cc1ccc(S(=O)(=O)N2CCC(C(=O)Nc3nnc(C4CCCC4)s3)CC2)cc1	PLCg1 inh 15 | PLCgamma1 ctr inactive | PLCb3 confirm inactive
O=C(/C=C/c1cccc([N+](=O)[O-])c1)Nn1c(-c2ccccc2F)nc2ccccc2c1=O	PLCg1 inh 11.6 | PLCgamma1 ctr inactive | PLCb3 confirm inactive
Cc1cccc(NC(=O)Cc2ccc(NC3=NC4CS(=O)(=O)CC4S3)cc2)c1 (stereo unspecified)	PLCg1 inh 9.7 | PLCgamma1 ctr inactive | PLCb3 confirm inactive
COc1ccc(C(O)c2nc(-c3cccc(NC(C)=O)c3)cs2)cc1 (stereo unspecified)	none (no result: proCasp7 act, procasp3 activ)
COC(=O)C1C(c2ccccc2)C(C(=O)N2CCOCC2)C1c1ccccc1 (stereo unspecified)	PLCb3 inh 15 | PLCgamma1 ctr inactive | PLCb3 confirm inactive
CNS(=O)(=O)c1ccc(CNC[C@H]2O[C@@H](n3cc(C)c(=O)[nH]c3=O)C[C@@H]2O)cc1	none (no result: proCasp7 act, procasp3 activ)
CC(C)CC1(C)NC(=O)N(CC(=O)N2C(C)CCCC2C)C1=O (stereo unspecified)	none

Assay outcomes: PubChem BioAssay, The Scripps Research Institute Molecular Screening Center
